Data published in publication PMC3058505 (Hepatology (Baltimore, Md.), 2010).
Where a name gives a salt, the structure may show the parent alone.

Key:
[1] = test system: HCV NS5A and core protein in NS or FL replicons; assay: Western blot of HCV proteins in NS and FL replicons; type: cell-based, hepatitis C virus; details: biliverdin 20 µM, BR 200 µM or FeCl2 100 µM for 24 h; both replicon lines
How it was run: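 Log-phase NS (Huh5-15) or FL (Huh7.5 Con1) replicon cells were treated for 24 h. BV and BR were dissolved in 0.2 N NaOH, with vehicle controls. Cells were then lysed and analysed by Western blot with enhanced chemiluminescence detection. Band intensities were quantified by densitometry.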

replicon cells = assay: Proliferation and cytotoxicity assays; type: cell-based, human; details: medium containing 5 or 10% FBS
[2] = target: HCV NS3/4A protease (recombinant) (Hepatitis C virus genotype 1b, UniProt O92972); assay: SensoLyte 620 HCV Protease Assay with recombinant NS3/4A protease; type: biochemical
Chain of HCV NS3/4A protease (recombinant) (O92972 1013-1207, looked up, natural form): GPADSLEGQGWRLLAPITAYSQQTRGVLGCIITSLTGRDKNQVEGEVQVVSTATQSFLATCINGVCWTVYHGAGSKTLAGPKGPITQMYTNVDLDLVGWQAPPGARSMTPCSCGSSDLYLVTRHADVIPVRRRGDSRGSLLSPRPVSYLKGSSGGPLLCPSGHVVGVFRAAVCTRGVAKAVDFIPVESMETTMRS

[3] = test system: HCV replication in FL or NS replicons; type: cell-based, hepatitis C virus; details: 50 or 100 µM BV overnight with α-interferon
How it was run: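 Cell lines were Huh7.5 cells with full-length Con1 replicons (FL) and Huh5-15 cells with subgenomic replicons (NS). They received α-interferon alone or with BV. BV was dissolved in 0.2 N NaOH, and controls got the same NaOH volume. HCV RNA was measured by real-time RT-PCR using the comparative cycle threshold (ΔCT) method. Values are mean ± SEM of 3 determinations per point.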

[4] = target: endogenous NS3/4A protease from replicon microsomes (Hepatitis C virus genotype 1b, UniProt Q9WMX2); type: biochemical
Chain of endogenous NS3/4A protease from replicon microsomes (Q9WMX2 1027-1657): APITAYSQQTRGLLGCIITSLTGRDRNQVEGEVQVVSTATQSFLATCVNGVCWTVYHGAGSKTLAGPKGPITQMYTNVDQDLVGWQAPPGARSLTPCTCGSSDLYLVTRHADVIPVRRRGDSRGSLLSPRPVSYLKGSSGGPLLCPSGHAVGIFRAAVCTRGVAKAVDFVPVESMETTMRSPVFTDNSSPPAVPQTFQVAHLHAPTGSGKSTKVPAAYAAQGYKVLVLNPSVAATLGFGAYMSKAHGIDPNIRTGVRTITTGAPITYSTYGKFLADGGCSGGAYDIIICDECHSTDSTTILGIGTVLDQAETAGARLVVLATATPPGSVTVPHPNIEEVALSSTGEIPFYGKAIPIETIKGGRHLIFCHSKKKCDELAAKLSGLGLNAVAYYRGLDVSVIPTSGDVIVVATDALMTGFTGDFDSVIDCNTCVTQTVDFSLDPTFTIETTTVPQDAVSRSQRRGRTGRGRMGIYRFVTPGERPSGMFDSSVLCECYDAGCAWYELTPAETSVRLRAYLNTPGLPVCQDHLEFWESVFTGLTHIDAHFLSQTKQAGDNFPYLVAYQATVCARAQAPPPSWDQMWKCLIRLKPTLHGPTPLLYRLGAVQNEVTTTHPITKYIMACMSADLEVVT
Chain of endogenous NS3/4A protease from replicon microsomes (Q9WMX2 1658-1711): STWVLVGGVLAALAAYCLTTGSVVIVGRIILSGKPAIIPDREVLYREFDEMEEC

[5] = test system: J6/JFH infectious HCV in Huh7.5 cells; assay: J6/JFH HCV infection of Huh7.5 cells; type: cell-based, hepatitis C virus; details: BV 20–200 µM, 72 h; HCV polyvalent sera immunoreactivity and HCV RNA
How it was run: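 Huh7.5 cells were inoculated with infectious J6/JFH HCV and passed. They were then treated with BV at 0, 20 or 200 µM for 72 h. Cells were fixed in absolute methanol, washed in PBS and stained with genotype 2A polyvalent human serum. Detection used an anti-human alkaline phosphatase conjugate and photomicroscopy. HCV RNA was measured by ΔCT real-time RT-PCR, 3–5 determinations per group, mean ± SEM.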

[6] = test system: HCV replication in Huh5-15NS replicon; assay: HCV replication in non-structural; type: cell-based, hepatitis C virus; details: for Relative [HCV] [ΔCΤ]: Huh5-15NS, control = 1.0
How it was run: (§1)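 Log-phase replicon cells were incubated overnight with hemin (0, 5, 10 or 20 µM) or control vehicle. Cells were Huh7.5FL (full-length Con1) or Huh5-15NS (subgenomic). Relative HCV RNA was found by real-time RT-PCR with the comparative cycle threshold (ΔCT) method and normalised to vehicle control = 1.0. Each value is the mean of four determinations.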

[7] = test system: HCV replication in Huh7.5FL Con1 replicon; assay: HCV replication in full-length; type: cell-based, hepatitis C virus; details: for Relative [HCV] [ΔCΤ]: Huh7.5FL, control = 1.0
How it was run: as §1

For `C=CC1=C(C)/C(=C/c2[nH]c(Cc3[nH]c(/C=C4\NC(=O)C(C)=C4C=C)c(C)c3CCC(=O)O)c(CCC(=O)O)c2C)NC1=O` [BR, bilirubin], which “Effect on HCV protein expression by Western blot” value (“Effect on HCV protein expression” below) [1] is on record?
Its value is “decreased NS5A”.

And the “Effect on cellular proliferation or toxicity” value (replicon cells)?
Its value is “no effect”.

With `C=CC1=C(C)/C(=C/C2=NC(=C\c3[nH]c(/C=C4\NC(=O)C(C)=C4C=C)c(C)c3CCC(=O)O)/C(CCC(=O)O)=C2C)NC1=O` [Biliverdin, biliverdin-IX-α hydrochloride] as the compound, how does the “Effect on HCV protein expression” value [1] read?
The value was “decreased NS5A”.

And the Ki [2]?
The Ki was 600 nM.

What about the “Mode of inhibition of NS3/4A protease” value ([2]; Lineweaver-Burk plots) of the same compound?
Its value is “mixed competitive and non-competitive inhibition”.

And the “Effect of BV combined with #25346 on protease activity” value ([2]; assays in the presence of both BV and #25346)?
Its value is “additive effect”.

And the “Effect on cellular proliferation or toxicity” value (replicon cells)?
Its value is “no effect”.

And the “Effect on α-interferon antiviral activity” value [3]?
Its value is “clear additive effect”.

What about the “Inhibition of endogenous NS3/4A protease” value [4] of the same compound?
Its value is “potently inhibited”.

And the “Effect on Huh7.5 cell infection with J6/JFH” value [5]?
Its value is “markedly decreased”.

For `[Cl][Fe][Cl]` [FeCl2], which “Effect on HCV protein expression” value [1] is on record?
The value was “decreased NS5A and core protein”.

With hemin [Heme] as the compound, how does the “Relative [HCV] [ΔCΤ]” value ([6]; heme 5 uM overnight) read?
The value was 0.27.

What about the “Relative [HCV] [ΔCΤ]” value ([6]; heme 10 uM overnight) of the same compound?
Its value is 0.09.

What about the “Relative [HCV] [ΔCΤ]” value ([6]; heme 20 uM overnight) of the same compound?
The value was 0.03.

What about the “Lowest level at which antiviral effect is apparent” value ([6]; NS replicon, overnight incubation with hemin) of the same compound?
Its value is 5 µM.

What about the “Lowest level at which antiviral effect is apparent” value ([7]; FL replicon, overnight incubation with hemin) of the same compound?
The value was 5 µM.

And the “Relative [HCV] [ΔCΤ]” value ([7]; heme 5 uM overnight)?
The value was 0.22.

What about the “Relative [HCV] [ΔCΤ]” value ([7]; heme 10 uM overnight) of the same compound?
The value was 0.08.

And the “Relative [HCV] [ΔCΤ]” value ([7]; heme 20 uM overnight)?
Its value is 0.04.
